Data as given in article PMC6474823 (Molecular cell, 2019).

Legend:
[1] = target: Src^3D WT (Homo sapiens, UniProt P12931); test: Inhibitor IC50 determination, fluorescent SFK peptide kinase assay; assay type: biochemical; settings: 1 mM ATP
In short: (§1)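 Kinase concentrations were set in the linear range by prior titration: Src3D WT or V284C at 7.5 nM, Hck3D WT or V284C at 5 nM. Kinase was incubated 30 min with test compound (30 μM top, 3-fold serial dilutions, 10 points) and 1 mM ATP in HEPES pH 7.5 buffer with MgCl2, EGTA, BSA, vanadate and BME. Then 20 μM pyrene-labelled SFK peptide was added for 2 h. Fluorescence was read at ex 344/em 405 nm, in triplicate.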

[2] = test system: kinases in lysates of HEK293T cells expressing Hck^FLAG V284C; test: Kinobead kinome profiling of CystIMATIK probes; assay type: binding, human; settings: 10 μM probe vs DMSO, ~220 kinases enriched
[3] = target: Src^3D V284C (Homo sapiens, UniProt P12931, V284C); test: Inhibitor IC50 determination, fluorescent SFK peptide kinase assay; assay type: biochemical; settings: 1 mM ATP
In short: as §1

[4] = target: Hck^3D WT (Homo sapiens, UniProt P08631); test: as above; assay type: biochemical; settings: 1 mM ATP
Chain of Hck^3D WT (P08631 81-526): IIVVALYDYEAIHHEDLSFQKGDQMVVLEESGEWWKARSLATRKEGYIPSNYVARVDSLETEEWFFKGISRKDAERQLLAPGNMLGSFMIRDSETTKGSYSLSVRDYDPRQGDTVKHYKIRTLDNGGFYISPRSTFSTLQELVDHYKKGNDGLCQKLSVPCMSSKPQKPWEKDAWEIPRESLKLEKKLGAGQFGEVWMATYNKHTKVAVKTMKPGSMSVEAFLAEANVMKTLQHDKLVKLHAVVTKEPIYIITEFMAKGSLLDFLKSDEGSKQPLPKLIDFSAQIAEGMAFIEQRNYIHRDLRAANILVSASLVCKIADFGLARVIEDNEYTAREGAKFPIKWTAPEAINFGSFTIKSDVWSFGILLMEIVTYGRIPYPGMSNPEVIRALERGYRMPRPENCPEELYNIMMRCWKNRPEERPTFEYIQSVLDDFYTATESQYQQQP
In short: as §1

[5] = test system: Src^GFP V284C-expressing SYFs; test: Membrane blebbing microscopy; assay type: cell-based, murine; settings: for membrane blebbing: 15 min treatment, 3 μM 2 or 10 μM 3 (1, 3 or 10 μM 3 for dose dependence)
In short: (§2)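 SYF cells were seeded on glass slides at 2×10^4 and transfected 24 h later with turbofectin (3:1 μL:μg DNA). At 24 h post-transfection, cells were exposed to test compound for 15 min; where indicated, 10 μM ROCK inhibitor was given for 2 h beforehand. Cells were PBS-washed, fixed in 4% paraformaldehyde for 15 min, and stained with NucBlue and Alexa647-wheat-germ agglutinin for 15 min. The fraction of cells showing blebs was scored.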

[6] = target: Src^FLAG V284C (Homo sapiens, UniProt P12931, V284C); test: SH3 domain pulldown assay with inhibitor-treated cells; assay type: cell-based; settings: HEK293 cells treated with 10 μM probe for 2 h; immobilized SH3 domain ligand
In short: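 HEK293T cells expressing SrcFLAG V284C were treated with 10 μM test compound for 2 h. They were then PBS-washed and lysed for 20 min on ice in modified RIPA (pH 7.8, 1% IGEPAL, protease/phosphatase inhibitors, 10 μM compound). Lysates were cleared at 17,000x g, 4 °C, then incubated with SNAP-immobilized SH3 ligand resin, rotating at room temperature for 1 h. Retained Src was quantified by anti-FLAG blotting, n=3.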

[7] = test system: SYFs expressing Src^GFP WT; test: Membrane blebbing microscopy; assay type: cell-based, murine; settings: 10 μM 3, 15 min; Src^GFP WT resistant to probes
[8] = test system: Fyn^myr V284C-expressing SYFs; test: Membrane blebbing microscopy; assay type: cell-based, murine; settings: 10 μM 3, 15 min
In short: as §2

[9] = test system: Src^GFP G2A/V284C-expressing SYFs; test: Membrane blebbing microscopy; assay type: cell-based, murine; settings: 10 μM 3, 15 min; non-myristoylatable Src
In short: as §2

[10] = target: Src^FL K445C (Homo sapiens, UniProt P12931, K445C); test: Isotope-coded maleimide labeling and mass spectrometry; settings: 5 μM inhibitor
In short: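 Purified SrcFL K445C was diluted to 800 nM in HEPES pH 7.6 buffer with 5% glycerol and 0.02% DDM. It was incubated with 5 μM test compound at 25 °C for 30 min, then labelled with 1 mM heavy or light N-ethyl maleimide at 25 °C for 30 min. The reaction was quenched with 10 mM DTT. Heavy and light reactions were mixed, and protein was precipitated with deoxycholate/TCA on ice before mass spectrometry.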

| maleimide labeling of control cysteine residue, 6 complex vs 5 complex ([10]; control peptide) | K445C maleimide labeling, open (6) compared to closed (5) conformation ([10]; αF peptide, ratio 6 complex vs 5 complex) | SMILES | inhibition of WT Src (IC50, Figure 4C) [1] | kinases depleted from Kinobead matrix (selectivity) [2] | inhibition of Src V284C (IC50, Figure 4C) [3] | inhibition of WT Hck (IC50, Figure 4C) [4] | membrane blebbing after pre-treatment with 2 prior to addition of 3 ([5]; 3 μM 2 for 15 min, then 10 μM 3 for 15 min) | membrane blebbing [5] | SH3 domain accessibility (retained Src in SH3 pulldown) [6] | membrane blebbing [7] | membrane blebbing [8] | membrane blebbing [9] |
| --- | --- | --- | --- | --- | --- | --- | --- | --- | --- | --- | --- | --- |
| – | – | COCCn1c(/C=C(/C#N)C(=O)NC(C)C)c(-c2ccc(Cl)cc2)c2c(N)ncnc21 [compound 1, (E)- & (Z)-3-(4-Amino-5-(4-chlorophenyl)-7-(2-methoxyethyl)-7H-pyrrolo[2,3-d]pyrimidin-6-yl)-2-cyano-N-isopropylacrylamide] | insensitive | Hck^FLAG V284C was the only kinase among the ~220 enriched that was depleted | potently inhibited | insensitive | – | – | – | – | – | – |
| – | – | COCCn1c(/C=C(/C#N)C(=O)NC(C)C)c(-c2ccc(Oc3ccccc3)cc2)c2c(N)ncnc21 [compound 2, (E)- & (Z)-3-(4-Amino-7-(2-methoxyethyl)-5-(4-phenoxyphenyl)-7H-pyrrolo[2,3-d]pyrimidin-6-yl)-2-cyano-N-isopropylacrylamide] | minimal inhibition | Hck^FLAG V284C was the only kinase among the ~220 enriched that was depleted | potently inhibited | minimal inhibition | levels of blebbing comparable to cells treated with DMSO or 2 alone | minimally affected | minimal pulldown | – | – | – |
| – | – | CNC(=O)C(C#N)=Cc1c(C#Cc2cc(NC(=O)c3cccc(C(F)(F)F)c3)ccc2C)c2cncnc2n1CCOC [compound 3, (E)- and (Z)-N-(3-((6-(2-cyano-3-(methylamino)-3-oxoprop-1-en-1-yl)-7-(2-methoxyethyl)-7H-pyrrolo[2,3-d]pyrimidin-5-yl)ethynyl)-4-methylphenyl)-3-(trifluoromethyl)benzamide] | minimal inhibition | – | potently inhibited | minimal inhibition | – | induction of blebbing | greatly increased | did not significantly increase membrane blebs | marked increase in blebbing | did not produce blebbing |
| no change in labeling | ~ 5 fold | Cc1ccc(NC(=O)c2cccc(C(F)(F)F)c2)cc1C#Cc1nn(C2CCCC2)c2ncnc(N)c12 [compound 6, N-(3-((4-amino-1-cyclopentyl-1H-pyrazolo[3,4-d]pyrimidin-3-yl)ethynyl)-4-methylphenyl)-3-(trifluoromethyl)benzamide] | – | – | – | – | – | – | – | – | – | – |
